In ChEMBL document CHEMBL3414471 (J Med Chem, 2015):
Activity calls are given as the source filed them. The calls are words filed in the database; no cut-off is given here.

Assays:
[1] = Bioavailability in mouse; assay type: ADME, organism-based; details: in vivo
[2] = target: T1, 5-hydroxytryptamine receptor 2C (Homo sapiens, UniProt P28335); assay: Agonist activity at human 5-HT2C receptor expressed in HEK293 cells assessed as calcium flux by FLIPR assay; assay type: functional, cell-based
T1 sequence (P28335 whole entry): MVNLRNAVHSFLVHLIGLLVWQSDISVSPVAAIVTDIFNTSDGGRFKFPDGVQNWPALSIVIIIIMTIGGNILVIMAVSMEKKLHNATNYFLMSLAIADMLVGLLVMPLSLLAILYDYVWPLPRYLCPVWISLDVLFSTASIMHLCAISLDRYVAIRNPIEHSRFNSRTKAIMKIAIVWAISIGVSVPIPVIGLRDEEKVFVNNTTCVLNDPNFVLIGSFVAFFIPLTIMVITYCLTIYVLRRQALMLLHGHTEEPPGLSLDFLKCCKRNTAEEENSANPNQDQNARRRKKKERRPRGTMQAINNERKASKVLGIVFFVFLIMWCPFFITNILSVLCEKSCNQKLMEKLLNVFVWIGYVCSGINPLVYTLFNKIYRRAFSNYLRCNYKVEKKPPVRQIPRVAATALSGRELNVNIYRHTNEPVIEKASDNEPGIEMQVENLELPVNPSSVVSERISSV

[3] = target: T2, 5-hydroxytryptamine receptor 2C (Homo sapiens) (UniProt P28335); assay: Agonist activity at human 5-HT2C receptor expressed in HEK293 cells assessed as calcium flux by FLIPR assay relative to 5-HT; assay type: functional, cell-based
T2 sequence (whole entry): T1 sequence (P28335 whole entry)
Procedure, shortened: (§1)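 Flp-In-293 cells stably expressing human 5-HT2A, 5-HT2B or 5-HT2C-INI; grown 24–48 h in DMEM/10% dialyzed FBS, plated on poly-L-Lys at 12000 cells/well in 1% dialyzed FBS for 24 h. Loaded 1 h at 37 °C with calcium dye in HBSS, 20 mM Hepes pH 7.40, 2.5 mM probenecid.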

[4] = target: 5-hydroxytryptamine receptor 2B (Homo sapiens, UniProt P41595); assay: Agonist activity at human 5-HT2B receptor expressed in HEK293 cells assessed as calcium flux at 10 uM by FLIPR assay; assay type: functional, cell-based
Procedure, shortened: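 Flp-In-293 cells stably expressing human 5-HT2A, 5-HT2B or 5-HT2C-INI, grown in DMEM with 10% dialyzed FBS, then plated for 24 h in 1% dialyzed FBS. Cells were loaded 1 h at 37 °C with calcium dye in Hepes-buffered HBSS, pH 7.40, containing 2.5 mM probenecid. FLIPR read 10 s baseline, then 120 s after drug addition.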

[5] = target: T3, 5-hydroxytryptamine receptor 2A (Homo sapiens, UniProt P28223); assay: Agonist activity at human 5-HT2A receptor expressed in HEK293 cells assessed as calcium flux by FLIPR assay; assay type: functional, cell-based
[6] = target: T3, 5-hydroxytryptamine receptor 2A; assay: Agonist activity at human 5-HT2A receptor expressed in HEK293 cells assessed as calcium flux by FLIPR assay relative to 5-HT; assay type: functional, cell-based; procedure, shortened: as §1
[7] = species on record: Homo sapiens; assay: Selectivity ratio of EC50 for human 5-HT2A receptor to EC50 for human 5HT2C receptor
[8] = target: CYP2D6 (Homo sapiens, UniProt P10635); assay: Inhibition of human CYP2D6 using dextromethorphan as substrate at 10 uM; assay type: ADME; details: probe dextromethorphan
[9] = target: CYP2C9 (Homo sapiens, UniProt P11712); assay: Inhibition of human CYP2C9 using diclofenac as substrate at 10 uM; assay type: ADME; details: probe diclofenac
[10] = target: CYP2C19 (Homo sapiens, UniProt P33261); assay: Inhibition of human CYP2C19 using omeprazole as substrate at 10 uM; assay type: ADME; details: probe omeprazole
[11] = target: T4, CYP2B6 (Homo sapiens, UniProt P20813); assay: Inhibition of human CYP2B6 using bupropion as substrate at 10 uM; assay type: ADME; details: probe bupropion
T4 sequence (P20813 whole entry): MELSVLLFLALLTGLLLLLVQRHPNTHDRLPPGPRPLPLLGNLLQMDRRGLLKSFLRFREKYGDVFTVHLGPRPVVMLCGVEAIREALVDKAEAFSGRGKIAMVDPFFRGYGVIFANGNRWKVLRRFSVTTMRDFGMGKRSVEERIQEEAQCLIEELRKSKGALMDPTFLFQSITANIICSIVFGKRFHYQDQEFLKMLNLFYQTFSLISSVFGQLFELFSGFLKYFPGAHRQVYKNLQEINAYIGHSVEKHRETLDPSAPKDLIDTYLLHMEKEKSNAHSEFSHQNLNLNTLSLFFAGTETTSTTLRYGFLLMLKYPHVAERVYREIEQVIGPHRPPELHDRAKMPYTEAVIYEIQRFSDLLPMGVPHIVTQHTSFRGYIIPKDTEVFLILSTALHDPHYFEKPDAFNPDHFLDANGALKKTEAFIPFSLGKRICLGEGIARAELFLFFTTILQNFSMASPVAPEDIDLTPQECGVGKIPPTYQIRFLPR

[12] = target: Voltage-gated inwardly rectifying potassium channel KCNH2 (Homo sapiens, UniProt Q12809); assay: Inhibition of human ERG channel expressed in CHO cells by patch clamp method; assay type: cell-based; details: human, cho
[13] = target: T5, hERG (KCNH2) (Homo sapiens, UniProt Q12809); assay: (§2) Inhibition of human ERG channel expressed in CHO cells at […] by patch clamp method; assay type: cell-based; details: CHO cells expressing human ERG channel
[14] = target: T5, hERG (KCNH2); assay: as §2; assay type: cell-based; details: CHO cells expressing human ERG channel; remark: listed apart in the source
[15] = target: T5, hERG (KCNH2); assay: Inhibition of human ERG channel expressed in CHO cells at 3.3 uM by patch clamp method; assay type: cell-based; details: CHO cells expressing human ERG channel
Procedure, shortened: (§3)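 hERG current recorded in CHO cells by automated patch clamp; percent inhibition at 0.37, 1.1, 3.3, 10 and 30 µM.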

[16] = target: T5, hERG (KCNH2); assay: Inhibition of human ERG channel expressed in CHO cells at 10 uM by patch clamp method; assay type: cell-based; details: CHO cells expressing human ERG channel; procedure, shortened: as §3
[17] = target: T5, hERG (KCNH2); assay: Inhibition of human ERG channel expressed in CHO cells at 30 uM by patch clamp method; assay type: cell-based; details: CHO cells expressing human ERG channel; procedure, shortened: as §3
[18] = target: 5-hydroxytryptamine receptor 1A (Homo sapiens, UniProt P08908); assay: Binding affinity to 5HT1A receptor (unknown origin)
[19] = target: 5-hydroxytryptamine receptor 7 (Homo sapiens, UniProt P34969); assay: Binding affinity to 5HT7 receptor (unknown origin)
[20] = target: Alpha-2A adrenergic receptor (Homo sapiens, UniProt P08913); assay: Binding affinity to adrenergic alpha-2A receptor (unknown origin)
[21] = target: Alpha-2B adrenergic receptor (Homo sapiens, UniProt P18089); assay: Binding affinity to adrenergic alpha-2B receptor (unknown origin)
[22] = target: Alpha-2C adrenergic receptor (Homo sapiens, UniProt P18825); assay: Binding affinity to adrenergic alpha-2C receptor (unknown origin)
[23] = target: D(3) dopamine receptor (Homo sapiens, UniProt P35462); assay: Binding affinity to dopamine D3 receptor (unknown origin)
[24] = test system: Mus musculus; assay: Antipsychotic activity in C57BL/6J mouse assessed as reduction of amphetamine-induced locomotor activity administered ip 15 mins prior to amphetamine challenge measured for 105 mins by open field test relative to vehicle-treated control; assay type: functional, organism-based
[25] = target: CYP3A4 (Homo sapiens, UniProt P08684); assay: Inhibition of human CYP3A4 using midazolam as substrate at 10 uM; assay type: ADME; details: probe midazolam
Procedure, shortened: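 Human liver microsomes with test compound at 10 µM; percent inhibition determined using bupropion (2B6), dextromethorphan (2D6) or midazolam (3A/3A4) as probe substrates.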

[26] = target: 5-hydroxytryptamine receptor 6 (Homo sapiens, UniProt P50406); assay: Binding affinity to 5HT6 receptor (unknown origin)

T5 sequence (Q12809 whole entry): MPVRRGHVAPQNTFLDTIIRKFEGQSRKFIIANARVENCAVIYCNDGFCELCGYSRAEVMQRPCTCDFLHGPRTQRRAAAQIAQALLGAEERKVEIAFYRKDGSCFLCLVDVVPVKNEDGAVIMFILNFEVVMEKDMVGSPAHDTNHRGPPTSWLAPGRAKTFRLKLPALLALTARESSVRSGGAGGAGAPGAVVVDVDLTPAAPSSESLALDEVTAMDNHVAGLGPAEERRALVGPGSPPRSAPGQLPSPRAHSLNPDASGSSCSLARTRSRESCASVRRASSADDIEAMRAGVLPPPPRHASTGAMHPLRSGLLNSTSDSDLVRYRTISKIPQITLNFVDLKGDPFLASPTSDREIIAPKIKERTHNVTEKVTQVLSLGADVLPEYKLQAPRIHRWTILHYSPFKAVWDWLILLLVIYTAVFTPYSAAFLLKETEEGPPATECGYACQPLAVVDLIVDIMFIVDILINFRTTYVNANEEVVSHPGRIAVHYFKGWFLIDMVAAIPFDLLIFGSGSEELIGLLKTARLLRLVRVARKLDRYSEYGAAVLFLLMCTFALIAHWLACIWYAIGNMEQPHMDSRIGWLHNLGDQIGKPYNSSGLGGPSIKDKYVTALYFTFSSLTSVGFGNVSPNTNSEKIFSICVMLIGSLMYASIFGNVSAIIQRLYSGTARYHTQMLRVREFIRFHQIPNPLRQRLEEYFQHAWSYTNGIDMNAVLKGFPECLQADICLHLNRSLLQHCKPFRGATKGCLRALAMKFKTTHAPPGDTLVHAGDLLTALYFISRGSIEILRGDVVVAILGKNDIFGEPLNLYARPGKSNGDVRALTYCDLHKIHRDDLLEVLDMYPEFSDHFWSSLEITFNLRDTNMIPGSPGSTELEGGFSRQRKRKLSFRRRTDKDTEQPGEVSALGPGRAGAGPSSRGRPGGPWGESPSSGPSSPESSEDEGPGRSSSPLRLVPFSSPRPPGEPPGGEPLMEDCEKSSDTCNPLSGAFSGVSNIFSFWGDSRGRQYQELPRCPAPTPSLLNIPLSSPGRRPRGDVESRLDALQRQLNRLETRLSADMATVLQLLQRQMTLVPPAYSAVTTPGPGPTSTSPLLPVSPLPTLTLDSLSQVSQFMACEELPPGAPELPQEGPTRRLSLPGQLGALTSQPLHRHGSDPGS
T3 sequence (P28223 whole entry): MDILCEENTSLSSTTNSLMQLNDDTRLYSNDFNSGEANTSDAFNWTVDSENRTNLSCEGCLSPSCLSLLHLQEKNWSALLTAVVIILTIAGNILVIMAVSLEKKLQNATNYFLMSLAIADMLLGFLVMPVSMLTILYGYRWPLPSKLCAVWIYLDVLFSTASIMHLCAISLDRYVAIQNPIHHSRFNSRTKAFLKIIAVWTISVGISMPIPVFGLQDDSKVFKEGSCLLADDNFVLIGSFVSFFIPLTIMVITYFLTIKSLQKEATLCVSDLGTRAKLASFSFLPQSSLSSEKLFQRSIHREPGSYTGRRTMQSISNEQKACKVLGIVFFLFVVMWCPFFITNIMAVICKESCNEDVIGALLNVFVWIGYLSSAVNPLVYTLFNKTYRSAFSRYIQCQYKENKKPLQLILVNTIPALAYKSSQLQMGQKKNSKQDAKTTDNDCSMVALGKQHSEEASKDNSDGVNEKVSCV
Chain of CYP2D6 (P10635 whole entry): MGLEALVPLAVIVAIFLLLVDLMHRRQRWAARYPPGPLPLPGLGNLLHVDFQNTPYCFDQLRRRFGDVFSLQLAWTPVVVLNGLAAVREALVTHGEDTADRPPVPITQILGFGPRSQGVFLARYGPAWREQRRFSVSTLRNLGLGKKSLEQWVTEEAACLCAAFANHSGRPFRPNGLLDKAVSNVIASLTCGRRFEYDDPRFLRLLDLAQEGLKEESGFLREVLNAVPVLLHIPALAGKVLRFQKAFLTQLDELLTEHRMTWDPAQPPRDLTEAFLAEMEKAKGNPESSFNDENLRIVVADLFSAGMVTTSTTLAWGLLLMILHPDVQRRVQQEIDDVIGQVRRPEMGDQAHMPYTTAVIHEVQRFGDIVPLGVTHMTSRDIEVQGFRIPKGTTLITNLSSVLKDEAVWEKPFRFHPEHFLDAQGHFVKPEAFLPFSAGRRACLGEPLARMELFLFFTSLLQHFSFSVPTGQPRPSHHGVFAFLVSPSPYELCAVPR
Chain of CYP3A4 (P08684 whole entry): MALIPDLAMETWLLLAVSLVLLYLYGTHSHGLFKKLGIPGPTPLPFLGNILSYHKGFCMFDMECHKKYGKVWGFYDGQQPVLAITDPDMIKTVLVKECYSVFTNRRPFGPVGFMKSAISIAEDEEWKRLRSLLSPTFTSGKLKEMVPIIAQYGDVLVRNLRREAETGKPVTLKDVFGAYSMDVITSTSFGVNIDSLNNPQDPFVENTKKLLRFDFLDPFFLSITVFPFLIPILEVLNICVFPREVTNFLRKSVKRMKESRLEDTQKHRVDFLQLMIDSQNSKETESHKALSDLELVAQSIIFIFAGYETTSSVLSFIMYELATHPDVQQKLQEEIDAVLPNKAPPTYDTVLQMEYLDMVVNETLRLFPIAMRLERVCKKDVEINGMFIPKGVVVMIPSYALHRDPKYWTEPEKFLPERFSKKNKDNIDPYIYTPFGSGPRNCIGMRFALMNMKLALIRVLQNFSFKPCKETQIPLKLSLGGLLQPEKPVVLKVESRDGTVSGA
Chain of Alpha-2C adrenergic receptor (P18825 whole entry): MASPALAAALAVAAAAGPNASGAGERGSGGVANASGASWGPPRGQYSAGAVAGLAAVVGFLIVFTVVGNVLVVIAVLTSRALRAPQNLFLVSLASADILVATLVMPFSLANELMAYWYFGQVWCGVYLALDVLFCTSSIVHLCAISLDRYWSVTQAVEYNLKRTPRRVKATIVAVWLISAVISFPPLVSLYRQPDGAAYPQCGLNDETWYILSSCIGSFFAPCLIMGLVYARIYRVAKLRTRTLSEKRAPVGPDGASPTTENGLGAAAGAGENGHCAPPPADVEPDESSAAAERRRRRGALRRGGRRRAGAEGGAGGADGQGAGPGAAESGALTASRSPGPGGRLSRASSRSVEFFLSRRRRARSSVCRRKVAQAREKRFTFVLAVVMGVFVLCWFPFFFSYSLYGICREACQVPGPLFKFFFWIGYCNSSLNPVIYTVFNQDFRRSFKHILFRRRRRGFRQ
Chain of D(3) dopamine receptor (P35462 whole entry): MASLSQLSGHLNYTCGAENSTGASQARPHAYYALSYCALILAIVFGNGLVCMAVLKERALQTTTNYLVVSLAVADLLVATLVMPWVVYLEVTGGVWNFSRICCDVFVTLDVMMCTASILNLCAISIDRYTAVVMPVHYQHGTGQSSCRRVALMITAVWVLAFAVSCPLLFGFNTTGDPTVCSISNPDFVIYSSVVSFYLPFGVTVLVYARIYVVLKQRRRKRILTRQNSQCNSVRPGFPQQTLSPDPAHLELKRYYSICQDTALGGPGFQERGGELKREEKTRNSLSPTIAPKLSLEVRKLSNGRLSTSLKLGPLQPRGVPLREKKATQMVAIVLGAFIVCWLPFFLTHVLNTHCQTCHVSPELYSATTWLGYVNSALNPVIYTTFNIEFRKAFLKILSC
Chain of Voltage-gated inwardly rectifying potassium channel KCNH2 (Q12809 whole entry): as the sequence (Q12809 whole entry) above

NC[C@H]1C[C@@H]1c1cc(O)ccc1OCC1CC1
bioavailability [1]: 3.2%

C=CCOc1ccc(F)cc1[C@H]1C[C@@H]1CN.Cl
EC50 [2]: 0.0042 µM | Emax [3]: 87% | Activity [4]: inactive | EC50 [5]: 0.374 µM | Emax [6]: 56% | Ratio EC50 [7]: 89 | inhibition at 10 µM [8]: 43% | inhibition at 10 µM [9]: 35% | inhibition at 10 µM [10]: 22% | inhibition at 10 µM [11]: 80% | inhibition (INH) [12]: Dose-dependent effect | inhibition at […] [13]: 6.4% | inhibition at […] [14]: 8.7% | inhibition at 3.3 µM [15]: 18% | inhibition at 10 µM [16]: 29% | inhibition at 30 µM [17]: 45% | Ki [18]: < 1 µM | Ki [19]: < 1 µM | Ki [20]: < 1 µM | Ki [21]: < 1 µM | Ki [22]: < 1 µM | Ki [23]: < 1 µM | Activity [24]: Dose-dependent effect | inhibition at 10 µM [25]: 15% | Ki [26]: < 1 µM
